The values below come from ChEMBL document CHEMBL3608250, “Fragment-Based Discovery of Potent and Selective DDR1/2 Inhibitors” (ACS Med Chem Lett, 2015).

Where a chain is given by its changes, count along the chain named. The source made the active and inactive calls. No cut-off for these calls is given here.

The subject of data set [1] is T1, Discoidin domain-containing receptor 2 (Homo sapiens), Q16832 [I638F].
T1 sequence (whole entry): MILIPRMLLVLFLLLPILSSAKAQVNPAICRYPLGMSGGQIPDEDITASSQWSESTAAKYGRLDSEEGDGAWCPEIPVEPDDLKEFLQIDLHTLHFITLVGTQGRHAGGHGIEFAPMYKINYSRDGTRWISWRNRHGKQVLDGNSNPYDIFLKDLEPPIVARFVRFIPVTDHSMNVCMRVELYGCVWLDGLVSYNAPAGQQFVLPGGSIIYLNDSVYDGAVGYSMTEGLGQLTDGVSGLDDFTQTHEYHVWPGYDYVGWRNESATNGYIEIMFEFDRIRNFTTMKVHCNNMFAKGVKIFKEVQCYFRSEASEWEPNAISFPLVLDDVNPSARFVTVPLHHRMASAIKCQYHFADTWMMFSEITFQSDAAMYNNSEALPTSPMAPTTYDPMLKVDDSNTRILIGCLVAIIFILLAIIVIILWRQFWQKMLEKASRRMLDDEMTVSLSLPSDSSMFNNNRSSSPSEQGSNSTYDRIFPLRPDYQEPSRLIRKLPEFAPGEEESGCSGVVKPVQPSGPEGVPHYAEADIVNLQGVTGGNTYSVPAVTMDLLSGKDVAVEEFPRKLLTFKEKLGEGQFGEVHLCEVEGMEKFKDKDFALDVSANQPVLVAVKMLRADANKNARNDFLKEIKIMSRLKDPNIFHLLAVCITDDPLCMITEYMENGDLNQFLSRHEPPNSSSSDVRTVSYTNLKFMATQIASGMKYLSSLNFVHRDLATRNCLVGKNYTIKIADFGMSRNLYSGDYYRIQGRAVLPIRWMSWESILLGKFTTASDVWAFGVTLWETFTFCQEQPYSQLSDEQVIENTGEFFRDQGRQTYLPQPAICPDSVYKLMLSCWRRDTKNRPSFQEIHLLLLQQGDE
Kind of data set: Inhibition of collagen I-induced DDR2 I638F mutant (unknown origin) phosphorylation expressed in HEK293 cells at 0.1 to 1 uM after 16 hrs by Western blotting. In kind it is cell-based. The procedure, abridged:
(§1)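 HEK293 cells stably transfected with either wild-type DDR2 or the I638F mutant, giving DDR2 overexpression. Cells were left unstimulated or stimulated with collagen I and treated with compound. DDR2 tyrosine phosphorylation (pY) was read out by immunoblot.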
On the technique in general: Immunoblotting shows a protein as a band on a membrane.

Data set [2] concerns the target T2, Discoidin domain-containing receptor 2 (Homo sapiens) (UniProt Q16832).
T2 sequence (whole entry): T1 sequence (whole entry) with F638I
Kind of data set: Inhibition of collagen I-induced DDR2 (unknown origin) phosphorylation expressed in HEK293 cells at 0.1 to 1 uM after 16 hrs by Western blotting. It counts as cell-based. The procedure, abridged:
as §1

The nature of data set [3]: Half life in Balb/C mouse at 1 mg/kg, iv and 5 mg/kg, po. In kind it is ADME, organism-based. Conditions: in vivo.
The target in data set [4] is Proto-oncogene tyrosine-protein kinase Src (Homo sapiens) (UniProt P12931). Kind of data set: Inhibition of c-Src (unknown origin) using biotinylated HER2 peptide as substrate at 3 uM by time resolved fluorescence method.
Sequence of Proto-oncogene tyrosine-protein kinase Src (Homo sapiens) (P12931 2-536 limits assumed): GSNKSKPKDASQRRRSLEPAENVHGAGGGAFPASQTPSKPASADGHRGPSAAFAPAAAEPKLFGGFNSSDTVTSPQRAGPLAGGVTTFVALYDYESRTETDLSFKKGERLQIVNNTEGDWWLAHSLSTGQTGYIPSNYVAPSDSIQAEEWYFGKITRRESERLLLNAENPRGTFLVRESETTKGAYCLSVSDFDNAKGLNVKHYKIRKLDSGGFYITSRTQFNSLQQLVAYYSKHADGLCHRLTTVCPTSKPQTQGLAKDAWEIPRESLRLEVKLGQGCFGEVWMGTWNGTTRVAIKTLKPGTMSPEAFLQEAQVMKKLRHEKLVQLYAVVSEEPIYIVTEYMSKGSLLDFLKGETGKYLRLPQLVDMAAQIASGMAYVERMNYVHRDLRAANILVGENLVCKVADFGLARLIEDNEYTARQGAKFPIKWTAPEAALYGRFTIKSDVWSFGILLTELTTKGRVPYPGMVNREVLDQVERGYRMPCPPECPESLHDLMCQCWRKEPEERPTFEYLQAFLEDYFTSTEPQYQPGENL
A short description of data set [5]: Antiproliferative activity against human NCI-H2286 cells expressing DDR2 mutant after 72 hrs by alamar blue assay. It counts as functional, cell-based. Conditions: NCI-H2286, 72 h.
Data set [6] addresses T3, Discoidin domain-containing receptor 2 (Homo sapiens, UniProt Q16832).
T3 sequence (Q16832 whole entry): T1 sequence (whole entry) with F638I
Kind of data set: Inhibition of collagen I-induced DDR2 (unknown origin) phosphorylation expressed in HEK293 cells after 16 hrs by mesoscale discovery assay. It counts as cell-based. The procedure, abridged: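 HEK293 cells stably transfected to overexpress DDR2 (wild type or I638F mutant lines were generated), then stimulated with collagen I. Tyrosine-phosphorylated DDR2 was measured by MesoScale Discovery immunoassay and an EC50 was derived from the concentration–response.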

The target of data set [7] is T3, Discoidin domain-containing receptor 2. Kind of data set: Inhibition of DDR2 (unknown origin) after 1 hr by time resolved fluorescence method.
Data set [8] is described as follows: Antiproliferative activity against human HCC366 cells expressing DDR2 mutant after 72 hrs by alamar blue assay. Conditions: HCC366, 72 h. It counts as functional, cell-based.
Data set [9] is described as follows: Oral bioavailability in Balb/C mouse at 5 mg/kg. It counts as ADME, organism-based. Conditions: in vivo.
A short description of data set [10]: Volume of distribution at steady state in Balb/C mouse at 1 mg/kg, iv and 5 mg/kg, po. It counts as ADME, organism-based. Particulars: in vivo, read-out: Vdss.
The target in data set [11] is T4, Mast/stem cell growth factor receptor Kit (Homo sapiens, UniProt P10721). Kind of data set: Inhibition of c-Kit (unknown origin) using biotinylated HER2 peptide as substrate by time resolved fluorescence method.
T4 sequence (P10721 whole entry, the tested form may be a part): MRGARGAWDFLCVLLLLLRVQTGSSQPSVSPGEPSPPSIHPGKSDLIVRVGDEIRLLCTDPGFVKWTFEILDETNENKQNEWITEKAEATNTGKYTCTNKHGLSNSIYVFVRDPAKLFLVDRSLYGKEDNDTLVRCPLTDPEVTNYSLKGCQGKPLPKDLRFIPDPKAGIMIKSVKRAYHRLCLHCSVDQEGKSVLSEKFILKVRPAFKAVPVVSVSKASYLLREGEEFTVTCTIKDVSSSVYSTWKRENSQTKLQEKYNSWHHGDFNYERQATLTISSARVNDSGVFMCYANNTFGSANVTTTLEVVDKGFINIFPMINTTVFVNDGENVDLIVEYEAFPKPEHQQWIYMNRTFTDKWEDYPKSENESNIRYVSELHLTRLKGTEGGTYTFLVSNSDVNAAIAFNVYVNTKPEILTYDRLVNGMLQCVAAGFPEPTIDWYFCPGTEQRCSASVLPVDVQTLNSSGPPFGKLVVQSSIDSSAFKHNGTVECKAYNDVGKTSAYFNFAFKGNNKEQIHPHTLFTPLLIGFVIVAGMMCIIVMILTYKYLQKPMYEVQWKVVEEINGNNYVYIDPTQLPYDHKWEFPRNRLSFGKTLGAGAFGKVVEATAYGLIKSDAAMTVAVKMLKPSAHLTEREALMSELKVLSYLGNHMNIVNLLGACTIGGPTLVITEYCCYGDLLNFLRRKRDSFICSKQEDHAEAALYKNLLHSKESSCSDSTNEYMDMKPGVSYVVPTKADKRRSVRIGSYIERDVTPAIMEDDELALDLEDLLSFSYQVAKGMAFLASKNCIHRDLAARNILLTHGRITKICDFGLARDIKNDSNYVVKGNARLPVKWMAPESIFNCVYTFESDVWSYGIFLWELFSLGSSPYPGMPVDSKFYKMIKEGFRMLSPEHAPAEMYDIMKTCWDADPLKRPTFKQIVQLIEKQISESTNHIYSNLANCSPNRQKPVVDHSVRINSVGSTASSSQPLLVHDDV
For data set [12], the target named is T5, Epithelial discoidin domain-containing receptor 1 (Homo sapiens, UniProt Q08345). Kind of data set: Inhibition of DDR1 (unknown origin) at 0.0015 uM after 1 hr by time resolved fluorescence method.
T5 sequence (Q08345 whole entry, the tested form may be a part): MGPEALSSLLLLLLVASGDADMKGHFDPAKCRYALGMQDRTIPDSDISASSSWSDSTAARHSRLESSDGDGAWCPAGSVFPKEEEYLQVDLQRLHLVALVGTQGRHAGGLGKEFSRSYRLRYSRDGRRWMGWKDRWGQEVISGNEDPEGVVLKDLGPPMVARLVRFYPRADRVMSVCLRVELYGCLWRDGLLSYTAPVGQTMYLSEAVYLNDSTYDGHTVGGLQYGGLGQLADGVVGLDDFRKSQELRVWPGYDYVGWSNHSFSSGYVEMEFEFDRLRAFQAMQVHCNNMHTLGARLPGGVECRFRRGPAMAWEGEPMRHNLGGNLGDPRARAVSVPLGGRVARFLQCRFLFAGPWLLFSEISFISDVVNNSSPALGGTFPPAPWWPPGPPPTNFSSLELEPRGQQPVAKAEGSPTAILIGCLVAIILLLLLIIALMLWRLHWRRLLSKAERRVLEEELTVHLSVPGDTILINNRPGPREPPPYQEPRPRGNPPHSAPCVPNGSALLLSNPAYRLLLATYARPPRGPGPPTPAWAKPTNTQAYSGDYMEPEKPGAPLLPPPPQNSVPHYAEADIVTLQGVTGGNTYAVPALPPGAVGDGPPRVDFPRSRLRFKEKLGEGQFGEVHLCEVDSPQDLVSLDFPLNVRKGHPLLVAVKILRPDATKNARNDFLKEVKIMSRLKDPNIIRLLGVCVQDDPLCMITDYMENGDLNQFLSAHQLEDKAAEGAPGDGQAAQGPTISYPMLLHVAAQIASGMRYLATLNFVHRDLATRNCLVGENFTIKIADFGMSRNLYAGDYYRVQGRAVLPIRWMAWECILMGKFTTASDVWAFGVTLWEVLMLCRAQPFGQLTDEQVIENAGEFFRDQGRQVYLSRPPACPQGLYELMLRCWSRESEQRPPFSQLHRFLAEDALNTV
Data set [13] can be described thus: Clearance in Balb/C mouse at 1 mg/kg, iv and 5 mg/kg, po. In kind it is ADME, organism-based. Conditions: in vivo.
Data set [14] deals with Proto-oncogene tyrosine-protein kinase Src (Homo sapiens) (UniProt P12931). Kind of data set: Inhibition of c-Src (unknown origin) using biotinylated HER2 peptide as substrate at 10 uM by time resolved fluorescence method.
Data set [15] has as its target T4, Mast/stem cell growth factor receptor Kit. Conditions: 0.003 uM.
Data set [16] concerns the target T5, Epithelial discoidin domain-containing receptor 1. Kind of data set: Inhibition of DDR1 (unknown origin) at 0.005 uM after 1 hr by time resolved fluorescence method.
Data set [17] deals with T4, Mast/stem cell growth factor receptor Kit. Kind of data set: Inhibition of c-Kit (unknown origin) using biotinylated HER2 peptide as substrate at 3 uM by time resolved fluorescence method.
Data set [18] has the same target. Kind of data set: Inhibition of c-Kit (unknown origin) using biotinylated HER2 peptide as substrate at 10 uM by time resolved fluorescence method.
Data set [19] deals with T5, Epithelial discoidin domain-containing receptor 1. Kind of data set: Inhibition of DDR1 (unknown origin) after 1 hr by time resolved fluorescence method.
For data set [20], the target named is T2, Discoidin domain-containing receptor 2 (Homo sapiens). Kind of data set: Inhibition of DDR2 (unknown origin) at 100 uM after 1 hr by time resolved fluorescence method.
Data set [21] has as its target Proto-oncogene tyrosine-protein kinase Src (Homo sapiens) (UniProt P12931). Kind of data set: Inhibition of c-Src (unknown origin) using biotinylated HER2 peptide as substrate at 100 uM by time resolved fluorescence method.

A word on the inhibition: it is the drop in the measured response relative to a control, in per cent. Regarding `CN1CCN(CCOc2cc(OC3CCOCC3)c3c(Nc4c(Cl)ccc5c4OCO5)ncnc3c2)CC1`, the inhibition result in [1] and in [2] was “Active” throughout.
As a reminder, the half-life is how long it takes for the measured level to halve. A higher half-life goes with slow decline. Broadly, the IC50 is the concentration that gives 50% inhibition. Read a high IC50 as weaker potency. The EC50 is the concentration at which the effect is half-maximal. Lower therefore signals higher potency in that assay. The bioavailability is the share of a dose that reaches the circulation, judged against a reference dose that is usually intravenous. Higher therefore signals much systemic uptake. Turning to `Cc1ccc(CNC(=O)Nc2cccc(F)c2)cc1NC(=O)c1cnc2ccccn12`, in data set [3], the half-life is 49.8 min. Moreover, the inhibition in [4] was determined as 40%; in [12], 54%. Also, the IC50 in data set [5] is above 10000 nM; in data set [7], 3.3 nM; in data set [8] it was above 10000 nM; in data set [11] it was 19 nM. In addition, the inhibition result in data set [1] and in data set [2] was “Active” each time. For the same compound, a half-maximal response in [6] (EC50) required 8.7 nM. In data set [9], this compound gave a bioavailability of 62%. For the same compound, the Vd in data set [10] came out at 0.42 L/kg. Besides, in [13], the clearance came out at 7.65 mL/min/kg.
As to `Cc1ccc(CNC(=O)Nc2ccccc2)cc1NC(=O)c1cnc2ccccn12`, the concentration for half-maximal inhibition (IC50) in [7] is 8.2 nM; in [11], 9.8 nM. The compound further came in with an inhibition in data set [14] of 54%.
In the case of `Cc1nc(Nc2ncc(C(=O)Nc3c(C)cccc3Cl)s2)cc(N2CCN(CCO)CC2)n1` [DASATINIB], the half-inhibitory concentration (IC50) in data set [5] is 32 nM; in [8], 29 nM. The figures for the inhibition in data set [15] and in data set [12] were 90% and 40%, respectively.
As to `Cc1ccc([C@H](C)NC(=O)Nc2cccc(F)c2)cc1NC(=O)c1cnc2ccccn12`, the concentration for half-maximal inhibition (IC50) came out at 4.5 nM in data set [7] and 140 nM in data set [11]. Besides, the inhibition amounted to 54% in [12] and 22% in data set [14].
For `Cc1ccc([C@H](C)Nc2nc3cc(F)ccc3o2)cc1NC(=O)c1cnc2ccccn12`, the half-life in [3] was 108 min. Moreover, the 50% inhibitory concentration (IC50) was 6.1 nM in [7] and 160 nM in [11]. Also, the bioavailability in [9] was found to be 97%. Moreover, the Vd in data set [10] was determined as 1.9 L/kg. Further, the inhibition came to 59% in data set [16] and 52% in data set [14]. Besides, the clearance in data set [13] was determined as 16.6 mL/min/kg.
With `Cc1ccc([C@H](C)NC(=O)c2cccc(C(F)(F)F)c2)cc1NC(=O)c1cnc2ccccn12`, the half-life in [3] is 84 min. This compound showed an IC50 in data set [7] of 5.8 nM. The bioavailability in data set [9] is 55%. The values for the inhibition in [17], in data set [12] and in data set [14] were 49%, 44% and 48%, respectively. The Vd in data set [10] came out at 0.31 L/kg. The compound also registered a clearance in [13] of 2.99 mL/min/kg.
Compound `Cc1ccc([C@@H](C)NC(=O)Nc2ccccc2)cc1NC(=O)c1cnc2ccccn12` registered an inhibition in [18] of 47%. Besides, the values for the IC50 in data set [19] and in data set [7] were 1500 nM and 1300 nM, respectively.
`Cc1cn(-c2cc(NC(=O)c3ccc(C)c(Nc4nccc(-c5cccnc5)n4)c3)cc(C(F)(F)F)c2)cn1` [NILOTINIB] yielded an IC50 in [5] of 1800 nM. In addition, the inhibition entry in data set [1] and in data set [2] was “Active” in each case.
For the compound `Cc1ccc([C@H](C)NC(=O)Nc2ccccc2)cc1NC(=O)c1cnc2ccccn12`, the 50% inhibitory concentration (IC50) in data set [19] was 6 nM; in data set [7], 8.1 nM; in data set [11] it was 310 nM. Besides, the inhibition in data set [14] was determined as 4%.
In [19], `O=C(NCc1cccnc1)Nc1ccccc1Cl` came in with an IC50 above 100000 nM. The same compound had an inhibition in data set [20] of 32%.
`O=C(NCc1cccc(NC(=O)c2cnc3ccccn23)c1)Nc1ccccc1`: the results for the IC50 in data set [19], in data set [7] and in data set [11] were 150 nM, 280 nM and 180 nM, respectively. The compound further came in with an inhibition in data set [21] of 63%.
